Reference: ChEMBL document CHEMBL1932999, “Increased susceptibility to resveratrol of Helicobacter pylori strains isolated from patients with gastric carcinoma” (2011)
≈ marks a conversion by molar mass, not a printed value.

Legend:
[1] = tested on: Helicobacter pylori; assay: Antibacterial activity against CagA-expressing Helicobacter pylori 1C1 isolated from gastric carcinoma patient after 48 hrs compound exposure followed by incubation on Columbia-blood agar plate for 3 to 5 days; format: functional
Outline: (§1)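 Compound dissolved in water with 4% DMSO, filter-sterilized, and serially twofold diluted in Brucella broth with 10% bovine fetal serum. Inoculum from 48 h microaerobic Brucella agar-BFS cultures, added at approximately 10^6 CFU/mL final. Broth incubated microaerobically at 37 °C for 24 or 48 h, then each dilution subcultured onto Columbia-blood agar. MBC is the lowest concentration with no growth on subculture. Triplicate; mean ± SD.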

[2] = tested on: Helicobacter pylori; assay: Bactericidal activity against CagA-deficient Helicobacter pylori G21b isolated from chronic gastritis patient compound exposure followed by incubation on Columbia-blood agar plate for 3 to 5 days; format: functional, organism-based; settings: TDE = time-dependent effect
Outline: (§2)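 Broth microdilution MBC against clinical H. pylori isolates (cagA by PCR; stocks kept frozen in Columbia broth with 20% glycerol). Compound dissolved in water with 4% DMSO, filter-sterilized, double diluted in Brucella broth with 10% fetal bovine serum. Inoculum about 10^6 CFU/mL from 48 h microaerobic Brucella agar-BFS cultures. Plates held microaerobically at 37 °C for 24 and 48 h. Each well was then spotted onto Columbia-blood agar for 3-5 days. MBC is the lowest concentration giving no regrowth. Triplicate, mean ± SD.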

[3] = tested on: Helicobacter pylori; assay: Bactericidal activity against CagA-deficient Helicobacter pylori G50 isolated from chronic gastritis patient compound exposure followed by incubation on Columbia-blood agar plate for 3 to 5 days; format: functional, organism-based; settings: TDE = time-dependent effect; outline: as §2
[4] = tested on: Helicobacter pylori; assay: Antibacterial activity against CagA-expressing Helicobacter pylori MDO21 isolated from chronic gastritis patient after 24 hrs compound exposure followed by incubation on Columbia-blood agar plate for 3 to 5 days; format: functional; outline: as §1
[5] = tested on: Helicobacter pylori; assay: Antibacterial activity against CagA-deficient Helicobacter pylori 328 KM isolated from chronic gastritis patient after 48 hrs compound exposure followed by incubation on Columbia-blood agar plate for 3 to 5 days; format: functional; outline: as §1
[6] = tested on: Helicobacter pylori; assay: Antibacterial activity against CagA-expressing Helicobacter pylori 10K isolated from gastric carcinoma patient after 24 hrs compound exposure followed by incubation on Columbia-blood agar plate for 3 to 5 days; format: functional; outline: as §1
[7] = tested on: Helicobacter pylori; assay: Bactericidal activity against CagA-expressing Helicobacter pylori MDO21 isolated from chronic gastritis patient compound exposure followed by incubation on Columbia-blood agar plate for 3 to 5 days; format: functional, organism-based; settings: TDE = time-dependent effect; outline: as §2
[8] = tested on: Helicobacter pylori; assay: Bactericidal activity against CagA-expressing Helicobacter pylori G39 isolated from chronic gastritis patient compound exposure followed by incubation on Columbia-blood agar plate for 3 to 5 days; format: functional, organism-based; settings: TDE = time-dependent effect; outline: as §2
[9] = tested on: Helicobacter pylori; assay: Antibacterial activity against CagA-deficient Helicobacter pylori Ba142 isolated from chronic gastritis patient after 24 hrs compound exposure followed by incubation on Columbia-blood agar plate for 3 to 5 days; format: functional; outline: as §1
[10] = tested on: Helicobacter pylori; assay: Antibacterial activity against CagA-expressing Helicobacter pylori G27 isolated from chronic gastritis patient after 24 hrs compound exposure followed by incubation on Columbia-blood agar plate for 3 to 5 days; format: functional; outline: as §1
[11] = tested on: Helicobacter pylori; assay: Bactericidal activity against CagA-deficient Helicobacter pylori G12 isolated from chronic gastritis patient compound exposure followed by incubation on Columbia-blood agar plate for 3 to 5 days; format: functional, organism-based; settings: TDE = time-dependent effect; outline: as §2
[12] = tested on: Helicobacter pylori; assay: Antibacterial activity against CagA-expressing Helicobacter pylori CCUG17874 isolated from chronic gastritis patient after 24 hrs compound exposure followed by incubation on Columbia-blood agar plate for 3 to 5 days; format: functional; outline: as §1
[13] = tested on: Helicobacter pylori; assay: Antibacterial activity against CagA-deficient Helicobacter pylori G21b isolated from chronic gastritis patient after 48 hrs compound exposure followed by incubation on Columbia-blood agar plate for 3 to 5 days; format: functional; outline: as §1
[14] = tested on: Helicobacter pylori; assay: Antibacterial activity against CagA-expressing Helicobacter pylori 10K isolated from gastric carcinoma patient after 48 hrs compound exposure followed by incubation on Columbia-blood agar plate for 3 to 5 days; format: functional; outline: as §1
[15] = tested on: Helicobacter pylori; assay: Antibacterial activity against CagA-expressing Helicobacter pylori 4Cb isolated from gastric carcinoma patient after 48 hrs compound exposure followed by incubation on Columbia-blood agar plate for 3 to 5 days; format: functional; outline: as §1
[16] = tested on: Helicobacter pylori; assay: Antibacterial activity against CagA-expressing Helicobacter pylori G39 isolated from chronic gastritis patient after 48 hrs compound exposure followed by incubation on Columbia-blood agar plate for 3 to 5 days; format: functional; outline: as §1
[17] = tested on: Helicobacter pylori; assay: Antibacterial activity against CagA-deficient Helicobacter pylori G12 isolated from chronic gastritis patient after 48 hrs compound exposure followed by incubation on Columbia-blood agar plate for 3 to 5 days; format: functional; outline: as §1
[18] = tested on: Helicobacter pylori; assay: Antibacterial activity against CagA-expressing Helicobacter pylori Ma01 isolated from chronic gastritis patient after 24 hrs compound exposure followed by incubation on Columbia-blood agar plate for 3 to 5 days; format: functional; outline: as §1
[19] = tested on: Helicobacter pylori; assay: Bactericidal activity against CagA-expressing Helicobacter pylori MD6 isolated from chronic gastritis patient compound exposure followed by incubation on Columbia-blood agar plate for 3 to 5 days; format: functional, organism-based; settings: TDE = time-dependent effect; outline: as §2
[20] = tested on: Helicobacter pylori; assay: Bactericidal activity against CagA-deficient Helicobacter pylori 328 KM isolated from chronic gastritis patient compound exposure followed by incubation on Columbia-blood agar plate for 3 to 5 days; format: functional, organism-based; settings: TDE = time-dependent effect; outline: as §2
[21] = tested on: Helicobacter pylori; assay: Antibacterial activity against CagA-expressing Helicobacter pylori 17C7 isolated from gastric carcinoma patient after 24 hrs compound exposure followed by incubation on Columbia-blood agar plate for 3 to 5 days; format: functional; outline: as §1
[22] = tested on: Helicobacter pylori; assay: Antibacterial activity against CagA-deficient Helicobacter pylori G12 isolated from chronic gastritis patient after 24 hrs compound exposure followed by incubation on Columbia-blood agar plate for 3 to 5 days; format: functional; outline: as §1
[23] = tested on: Helicobacter pylori; assay: Antibacterial activity against CagA-deficient Helicobacter pylori G50 isolated from chronic gastritis patient after 48 hrs compound exposure followed by incubation on Columbia-blood agar plate for 3 to 5 days; format: functional; outline: as §1
[24] = tested on: Helicobacter pylori; assay: Antibacterial activity against CagA-expressing Helicobacter pylori MDO21 isolated from chronic gastritis patient after 48 hrs compound exposure followed by incubation on Columbia-blood agar plate for 3 to 5 days; format: functional; outline: as §1
[25] = tested on: Helicobacter pylori; assay: Antibacterial activity against CagA-expressing Helicobacter pylori 3Cb isolated from gastric carcinoma patient after 24 hrs compound exposure followed by incubation on Columbia-blood agar plate for 3 to 5 days; format: functional; outline: as §1
[26] = tested on: Helicobacter pylori; assay: Antibacterial activity against CagA-deficient Helicobacter pylori G21b isolated from chronic gastritis patient after 24 hrs compound exposure followed by incubation on Columbia-blood agar plate for 3 to 5 days; format: functional; outline: as §1
[27] = tested on: Helicobacter pylori; assay: Antibacterial activity against CagA-deficient Helicobacter pylori G104 isolated from chronic gastritis patient after 48 hrs compound exposure followed by incubation on Columbia-blood agar plate for 3 to 5 days; format: functional; outline: as §1
[28] = tested on: Helicobacter pylori; assay: Antibacterial activity against CagA-expressing Helicobacter pylori G27 isolated from chronic gastritis patient after 48 hrs compound exposure followed by incubation on Columbia-blood agar plate for 3 to 5 days; format: functional; outline: as §1
[29] = tested on: Helicobacter pylori; assay: Antibacterial activity against CagA-expressing Helicobacter pylori 328 isolated from chronic gastritis patient after 48 hrs compound exposure followed by incubation on Columbia-blood agar plate for 3 to 5 days; format: functional; outline: as §1
[30] = tested on: Helicobacter pylori; assay: Antibacterial activity against CagA-deficient Helicobacter pylori G50 isolated from chronic gastritis patient after 24 hrs compound exposure followed by incubation on Columbia-blood agar plate for 3 to 5 days; format: functional; outline: as §1
[31] = tested on: Helicobacter pylori; assay: Antibacterial activity against CagA-expressing Helicobacter pylori 17C7 isolated from gastric carcinoma patient after 48 hrs compound exposure followed by incubation on Columbia-blood agar plate for 3 to 5 days; format: functional; outline: as §1
[32] = tested on: Helicobacter pylori; assay: Antibacterial activity against CagA-expressing Helicobacter pylori 3Cb isolated from gastric carcinoma patient after 48 hrs compound exposure followed by incubation on Columbia-blood agar plate for 3 to 5 days; format: functional; outline: as §1
[33] = tested on: Helicobacter pylori; assay: Antibacterial activity against CagA-expressing Helicobacter pylori 10Kb isolated from gastric carcinoma patient after 48 hrs compound exposure followed by incubation on Columbia-blood agar plate for 3 to 5 days; format: functional; outline: as §1

Oc1ccc(/C=C/c2cc(O)cc(O)c2)cc1 [RESVERATROL]
MBC [1]: 80 µg/mL (≈ 350 µM) | Activity [2]: tde | Activity [3]: tde | MBC [4]: 295 µg/mL (≈ 1290 µM) | MBC [5]: 147 µg/mL (≈ 644 µM) | MBC [6]: 74 µg/mL (≈ 324 µM) | Activity [7]: tde | Activity [8]: tde | MBC [9]: 295 µg/mL (≈ 1290 µM) | MBC [10]: 295 µg/mL (≈ 1290 µM) | Activity [11]: tde | MBC [12]: 589 µg/mL (≈ 2580 µM) | MBC [13]: 295 µg/mL (≈ 1290 µM) | MBC [14]: 74 µg/mL (≈ 324 µM) | MBC [15]: 147 µg/mL (≈ 644 µM) | MBC [16]: 320 µg/mL (≈ 1400 µM) | MBC [17]: 324 µg/mL (≈ 1420 µM) | MBC [18]: 589 µg/mL (≈ 2580 µM) | Activity [19]: tde | Activity [20]: tde | MBC [21]: 37 µg/mL (≈ 162 µM) | MBC [22]: 648 µg/mL (≈ 2840 µM) | MBC [23]: 295 µg/mL (≈ 1290 µM) | MBC [24]: 295 µg/mL (≈ 1290 µM) | MBC [25]: 40 µg/mL (≈ 175 µM) | MBC [26]: 295 µg/mL (≈ 1290 µM) | MBC [27]: 295 µg/mL (≈ 1290 µM) | MBC [28]: 295 µg/mL (≈ 1290 µM) | MBC [29]: 295 µg/mL (≈ 1290 µM) | MBC [30]: 295 µg/mL (≈ 1290 µM) | MBC [31]: 37 µg/mL (≈ 162 µM) | MBC [32]: 40 µg/mL (≈ 175 µM) | MBC [33]: 147 µg/mL (≈ 644 µM)
